Calls of active or inactive are those of the source.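 How the source made its calls, unless noted: active means viability at or below 30% in both replicate assays; inconclusive means viability at or below 30% in just one of the two assays; inactive means the rest.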
What was measured:
[1] = reducers of endogenous Her2 protein level, primary screen, SKBR3 breast tumor cells, AlphaScreen, ATP viability (AID 461;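 active means Her2 level under about 52% in both replicate screens, with viability over 70% of control, limit read from the data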;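 on Her2 level: lower value means less Her2 protein in the cells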;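 on viability: percent of carrier control wells set as 100% viability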); conditions: 18-24 h, measured here: SKBR3 viability, ATP luminescence, at 10 µM
[2] = molecular target: Receptor tyrosine-protein kinase erbB-2 (Homo sapiens) (UniProt P04626); assay: as above; conditions: 18-24 h, at 10 µM, stronger effect = lower value
[3] = SK-BR-3 cell growth inhibitors, pilot screen, 24 h, human (AID 572;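 active means viability at or below 10% of carrier control in both of two separate runs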;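 further: compound exposure lasted between 18 and 24 h rather than exactly 24 h; 100% = carrier-treated control wells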); conditions: SK-BR-3 viability, CellTiter-Glo luminescence, at 10 µM, stronger effect = lower value
[4] = HUVEC growth inhibition – cell-based, human, primary screen (AID 575); conditions: HUVEC proliferation, CellTiter-Glo luminescence, 72 h; at 10 µM; stronger effect = lower value;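 further: 100% = median of untreated cell wells with 0.1% DMSO on each plate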
Outline: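 Assay system: primary human umbilical vein endothelial cells / Buffer or medium: endothelial basal medium with 2% FBS plus growth supplements / Compound dosing: one dose, 10 µM final, 0.1% DMSO / Timing: 72 h treatment at 37 °C / Signal: CTG luminescence / Benchmarks: 32 DMSO-only cell-control wells (high), 32 MePR drug-control wells (low) per plate / Plate: collagen-coated 384-well format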

[5] = growth inhibitors of H69AR lung tumor, primary screen, human, duplicate replicates (AID 580;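 active means viability at or under a set limit in both replicates, limit being median viability minus 3 SD, cut at about 48% in these data, passing the limit was not always enough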;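 further: 100% = mean luminescence of untreated wells and 0% = no signal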); conditions: H69AR lung tumor cells viability, ATP luminescence, 72 h; at 10 µM; stronger effect = lower value
[6] = reversal of MRP1-mediated doxorubicin resistance, pilot screen, H69AR cells, doxorubicin co-treatment (AID 601;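 active means viability loss from added drug above about 55%, and viability with drug at most 40%, in both replicates, limit read from the data, passing the limit was not always enough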); conditions: CellTiter-Glo, 72 h, at 10 µM; for differential viability (reversal): stronger effect = higher value
[7] = 384-well plate pilot, post-Golgi transport modulator project, inhibition of yeast transport mutant growth (AID 636; in the data active means inhibition above about 31%); conditions: absorbance 615 nm, about 18 h, stronger effect = higher value
[8] = growth suppression of yeast trafficking mutant, preliminary HTS, modulators of trafficking downstream of Golgi apparatus project, 1536-format plate, OD 615 nm (AID 637; in the data active means inhibition above about 30%); conditions: yeast transport mutant growth, absorbance 615 nm, 18 h; stronger effect = higher value
[9] = H69AR cells + 2 uM doxorubicin, measured here: viability with 2 uM doxorubicin, stronger effect = lower value
[10] = H69AR cells, compound alone cytotoxicity

Receptor tyrosine-protein kinase erbB-2 (Homo sapiens), sequence (P04626 whole entry, looked up): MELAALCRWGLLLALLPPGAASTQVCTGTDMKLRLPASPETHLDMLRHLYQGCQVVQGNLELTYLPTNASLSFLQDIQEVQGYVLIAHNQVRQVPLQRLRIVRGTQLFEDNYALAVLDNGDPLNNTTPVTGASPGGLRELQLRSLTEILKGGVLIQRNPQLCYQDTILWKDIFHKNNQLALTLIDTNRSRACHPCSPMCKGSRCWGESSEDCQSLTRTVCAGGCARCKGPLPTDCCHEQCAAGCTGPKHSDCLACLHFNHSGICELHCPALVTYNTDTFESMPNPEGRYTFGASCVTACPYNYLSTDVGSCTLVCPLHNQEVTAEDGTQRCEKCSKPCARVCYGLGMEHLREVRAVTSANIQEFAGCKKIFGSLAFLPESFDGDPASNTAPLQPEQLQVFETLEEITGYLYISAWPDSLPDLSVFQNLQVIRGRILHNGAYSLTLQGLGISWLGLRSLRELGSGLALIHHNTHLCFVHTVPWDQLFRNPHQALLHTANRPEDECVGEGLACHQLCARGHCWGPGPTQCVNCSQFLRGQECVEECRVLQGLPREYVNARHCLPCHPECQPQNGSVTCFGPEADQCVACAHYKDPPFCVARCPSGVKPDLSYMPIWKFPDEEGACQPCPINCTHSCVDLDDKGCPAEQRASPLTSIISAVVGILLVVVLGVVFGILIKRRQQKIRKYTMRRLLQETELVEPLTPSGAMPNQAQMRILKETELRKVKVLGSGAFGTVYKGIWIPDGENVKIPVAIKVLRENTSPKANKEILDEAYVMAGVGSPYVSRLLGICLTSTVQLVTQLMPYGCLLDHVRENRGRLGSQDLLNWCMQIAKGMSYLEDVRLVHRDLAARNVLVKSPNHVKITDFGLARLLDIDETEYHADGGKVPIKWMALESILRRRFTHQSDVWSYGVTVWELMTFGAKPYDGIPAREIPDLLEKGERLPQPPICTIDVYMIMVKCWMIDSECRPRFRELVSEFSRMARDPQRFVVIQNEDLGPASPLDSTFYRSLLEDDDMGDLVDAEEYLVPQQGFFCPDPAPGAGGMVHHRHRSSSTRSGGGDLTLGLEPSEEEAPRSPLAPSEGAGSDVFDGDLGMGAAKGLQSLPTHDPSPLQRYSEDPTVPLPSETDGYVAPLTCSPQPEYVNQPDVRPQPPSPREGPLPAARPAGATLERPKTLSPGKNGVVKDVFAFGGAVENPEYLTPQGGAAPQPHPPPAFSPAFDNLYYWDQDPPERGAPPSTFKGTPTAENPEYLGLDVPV

**Q.** For `N#Cc1c(NC(NC(=O)c2ccco2)C(=O)c2ccccc2)sc2c1CCCC2` (stereo not given), which viability [1] is on record?
**A.** 86.5%

**Q.** And the Her2 level [2]?
**A.** 73.5% (inactive)

**Q.** What about the viability [3] of the same compound?
**A.** 86.5% (inactive)

**Q.** And the viability [4]?
**A.** 70.7% (inactive)

**Q.** And the viability [5]?
**A.** 86.4% (inactive)

**Q.** What about the differential viability (reversal) ([6]; H69AR cells + 2 uM doxorubicin) of the same compound?
**A.** -6.42% (inactive)

**Q.** What about the viability [6, 9] of the same compound?
**A.** 92.8%

**Q.** And the viability [6, 10]?
**A.** 86.4%

**Q.** And the inhibition [7]?
**A.** 80.4% (active)

**Q.** What about the inhibition [8] of the same compound?
**A.** 18% (inactive)

**Q.** For `CC(O)c1nc2ccccc2n1C1CCCCC1` (stereo not given), which viability [1] is on record?
**A.** 104%

**Q.** What about the Her2 level [2] of the same compound?
**A.** 91.5% (inactive)

**Q.** And the viability [3]?
**A.** 104% (inactive)

**Q.** What about the viability [4] of the same compound?
**A.** 124% (inactive)

**Q.** And the viability [5]?
**A.** 97.2% (inactive)

**Q.** What about the differential viability (reversal) ([6]; H69AR cells + 2 uM doxorubicin) of the same compound?
**A.** 11.3% (inactive)

**Q.** And the viability [6, 9]?
**A.** 85.9%

**Q.** And the viability [6, 10]?
**A.** 97.2%

**Q.** And the inhibition [7]?
**A.** -1.18% (inactive)

**Q.** What about the inhibition [8] of the same compound?
**A.** 3.55% (inactive)

**Q.** Which viability [1] does the source give for `COc1cccc(OC)c1C(=O)Nc1ccc(CN2CCCCC2)cc1` here?
**A.** 98.5%

**Q.** And the Her2 level [2]?
**A.** 84% (inactive)

**Q.** And the viability [3]?
**A.** 98.5% (inactive)

**Q.** And the viability [4]?
**A.** 102% (inactive)

**Q.** What about the viability [5] of the same compound?
**A.** 89.4% (inactive)

**Q.** And the differential viability (reversal) ([6]; H69AR cells + 2 uM doxorubicin)?
**A.** 8.96% (inactive)

**Q.** And the viability [6, 9]?
**A.** 80.4%

**Q.** What about the viability [6, 10] of the same compound?
**A.** 89.4%

**Q.** And the inhibition [7]?
**A.** -0.66% (inactive)

**Q.** What about the inhibition [8] of the same compound?
**A.** -2.06% (inactive)

**Q.** For `Cc1nnc(N2C(=O)c3oc4ccccc4c(=O)c3C2c2ccco2)s1` (stereo not given), which viability [1] is on record?
**A.** 93%

**Q.** What about the Her2 level [2] of the same compound?
**A.** 99.5% (inactive)

**Q.** And the viability [3]?
**A.** 93% (inactive)

**Q.** What about the viability [4] of the same compound?
**A.** 115% (inactive)

**Q.** And the viability [5]?
**A.** 95.2% (inactive)

**Q.** And the differential viability (reversal) ([6]; H69AR cells + 2 uM doxorubicin)?
**A.** 9.59% (inactive)

**Q.** What about the viability [6, 9] of the same compound?
**A.** 85.6%

**Q.** What about the viability [6, 10] of the same compound?
**A.** 95.2%

**Q.** What about the inhibition [7] of the same compound?
**A.** -1.54% (inactive)

**Q.** And the inhibition [8]?
**A.** 0.83% (inactive)

**Q.** With `O=C(CSc1nnc(-c2ccc(Br)o2)n1Cc1ccccc1)c1ccccc1F` as the compound, how does the viability [1] read?
**A.** 81.5%

**Q.** And the Her2 level [2]?
**A.** 91% (inactive)

**Q.** What about the viability [3] of the same compound?
**A.** 81.5% (inactive)

**Q.** What about the viability [4] of the same compound?
**A.** 86.3% (inactive)

**Q.** And the viability [5]?
**A.** 64.7% (inactive)

**Q.** What about the differential viability (reversal) ([6]; H69AR cells + 2 uM doxorubicin) of the same compound?
**A.** -11.2% (inactive)

**Q.** And the viability [6, 9]?
**A.** 75.9%

**Q.** And the viability [6, 10]?
**A.** 64.7%

**Q.** And the inhibition [7]?
**A.** 3.11% (inactive)

**Q.** And the inhibition [8]?
**A.** -2.13% (inactive)

**Q.** Which viability [1] does the source give for `CC(C)=CC(=O)N1CCCc2ccccc21` here?
**A.** 112%

**Q.** And the Her2 level [2]?
**A.** 90% (inactive)

**Q.** What about the viability [3] of the same compound?
**A.** 112% (inactive)

**Q.** What about the viability [4] of the same compound?
**A.** 105% (inactive)

**Q.** And the viability [5]?
**A.** 98.4% (inactive)

**Q.** What about the differential viability (reversal) ([6]; H69AR cells + 2 uM doxorubicin) of the same compound?
**A.** 5.13% (inactive)

**Q.** What about the viability [6, 9] of the same compound?
**A.** 93.2%

**Q.** What about the viability [6, 10] of the same compound?
**A.** 98.4%

**Q.** What about the inhibition [7] of the same compound?
**A.** -4.53% (inactive)

**Q.** What about the inhibition [8] of the same compound?
**A.** -7.21% (inactive)

**Q.** For `CN(C)C(=O)N1CCCC(C(=O)NCc2ccccc2)C1` (stereo not given), which viability [1] is on record?
**A.** 89%

**Q.** What about the Her2 level [2] of the same compound?
**A.** 92% (inactive)

**Q.** What about the viability [3] of the same compound?
**A.** 89% (inactive)

**Q.** And the viability [4]?
**A.** 102% (inactive)

**Q.** What about the viability [5] of the same compound?
**A.** 87.8% (inactive)

**Q.** And the differential viability (reversal) ([6]; H69AR cells + 2 uM doxorubicin)?
**A.** -18.9% (inactive)

**Q.** And the viability [6, 9]?
**A.** 107%

**Q.** And the viability [6, 10]?
**A.** 87.8%

**Q.** And the inhibition [7]?
**A.** 1.92% (inactive)

**Q.** What about the inhibition [8] of the same compound?
**A.** 4.5% (inactive)

**Q.** For `COc1ccc2c(CC(=O)Nc3nnc(C4CC4)s3)coc2c1`, which viability [1] is on record?
**A.** 120%

**Q.** What about the Her2 level [2] of the same compound?
**A.** 81% (inactive)

**Q.** What about the viability [3] of the same compound?
**A.** 120% (inactive)

**Q.** And the viability [4]?
**A.** 89.4% (inactive)

**Q.** And the viability [5]?
**A.** 99.4% (inactive)

**Q.** And the differential viability (reversal) ([6]; H69AR cells + 2 uM doxorubicin)?
**A.** 5.3% (inactive)

**Q.** What about the viability [6, 9] of the same compound?
**A.** 94.1%

**Q.** What about the viability [6, 10] of the same compound?
**A.** 99.4%

**Q.** What about the inhibition [7] of the same compound?
**A.** -7.26% (inactive)

**Q.** And the inhibition [8]?
**A.** -1.9% (inactive)

**Q.** Which results are given for `CCCCCCC1/C(=N/O)CCC1C(=O)OC` (stereo not given)?
**A.** viability [1]: 108%; Her2 level [2]: 95.5% (inactive); viability [3]: 108% (inactive); viability [4]: 109% (inactive); viability [5]: 83.2% (inactive); differential viability (reversal) ([6]; H69AR cells + 2 uM doxorubicin): -1.02% (inactive); viability [6, 9]: 84.2%; viability [6, 10]: 83.2%; inhibition [7]: -8.44% (inactive); inhibition [8]: -5.71% (inactive)

**Q.** Which viability [1] does the source give for `CC(Oc1ccc(Br)cc1)C(=O)N1CCc2ccccc21` (stereo not given) here?
**A.** 85.5%

**Q.** And the Her2 level [2]?
**A.** 96.5% (inactive)

**Q.** What about the viability [3] of the same compound?
**A.** 85.5% (inactive)

**Q.** And the viability [4]?
**A.** 107% (inactive)

**Q.** What about the viability [5] of the same compound?
**A.** 96.9% (inactive)

**Q.** And the differential viability (reversal) ([6]; H69AR cells + 2 uM doxorubicin)?
**A.** 9.3% (inactive)

**Q.** What about the viability [6, 9] of the same compound?
**A.** 87.6%

**Q.** What about the viability [6, 10] of the same compound?
**A.** 96.9%

**Q.** What about the inhibition [7] of the same compound?
**A.** -2.76% (inactive)

**Q.** And the inhibition [8]?
**A.** -3.02% (inactive)

**Q.** Which results are given for `O=C(CS(=O)(=O)Cc1ccccc1)N1CCc2ccccc2C1`?
**A.** viability [1]: 94.5%; Her2 level [2]: 94.5% (inactive); viability [3]: 94.5% (inactive); viability [4]: 86.4% (inactive); viability [5]: 101% (inactive); differential viability (reversal) ([6]; H69AR cells + 2 uM doxorubicin): 11.5% (inactive); viability [6, 9]: 89.4%; viability [6, 10]: 101%; inhibition [7]: -5.6% (inactive); inhibition [8]: -1.61% (inactive)

**Q.** What does the source list for `O=C1CC(N2CCOCC2)C(=O)N1c1ccc2c(c1)OCO2` (stereo not given)?
**A.** viability [1]: 102%; Her2 level [2]: 92.5% (inactive); viability [3]: 102% (inactive); viability [4]: 92% (inactive); viability [5]: 104% (inactive); differential viability (reversal) ([6]; H69AR cells + 2 uM doxorubicin): -4.17% (inactive); viability [6, 9]: 108%; viability [6, 10]: 104%; inhibition [7]: -2.11% (inactive); inhibition [8]: 0.32% (inactive)

**Q.** For `Cc1n[nH]c(C)c1S(=O)(=O)N1CCCCCC1`, which viability [1] is on record?
**A.** 98%

**Q.** What about the Her2 level [2] of the same compound?
**A.** 80% (inactive)

**Q.** And the viability [3]?
**A.** 98% (inactive)

**Q.** What about the viability [4] of the same compound?
**A.** 105% (inactive)

**Q.** What about the viability [5] of the same compound?
**A.** 101% (inactive)

**Q.** What about the differential viability (reversal) ([6]; H69AR cells + 2 uM doxorubicin) of the same compound?
**A.** 0.14% (inactive)

**Q.** And the viability [6, 9]?
**A.** 101%

**Q.** And the viability [6, 10]?
**A.** 101%

**Q.** And the inhibition [7]?
**A.** -1.58% (inactive)

**Q.** What about the inhibition [8] of the same compound?
**A.** -3.17% (inactive)

**Q.** Which results are given for `O=C1CC(c2ccc(F)c(Br)c2)C2=C(CCCC2=O)N1` (stereo not given)?
**A.** viability [1]: 102%; Her2 level [2]: 85.5% (inactive); viability [3]: 102% (inactive); viability [4]: 84.6% (inactive); viability [5]: 102% (inactive); differential viability (reversal) ([6]; H69AR cells + 2 uM doxorubicin): 5.7% (inactive); viability [6, 9]: 96.1%; viability [6, 10]: 102%; inhibition [7]: -3.95% (inactive); inhibition [8]: -4.67% (inactive)
